Most compounds without a hit are left out; they make up all but 8.7% or so of the library.
PTK2B oligo ant = Pyk2 (human) oligomerization antagonism; Q14289; 99,000 compounds, 0.83% hits; z-score (the deposit names both 25 µM and 10 µM); Q293 cells, Pyk2 FERM NanoBiT luminescence; stronger effect = lower value;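 active means Z-score of -3 or lower, scaled per plate to the spread of control and sample wells; inactive means z-score above -3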;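 further: negative z-score means lost luminescence so less FERM oligomerization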
Ecoli WT expand = blocks growth of wild type E. coli BW25113; OD600 absorbance; 98,000 compounds, 0.15% hits; growth inhibition, % at 100 µM;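 active means growth inhibition above about 50% at one test dose, limit read from the data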;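 further: growth measured after 20 h incubation at 37 °C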
Cav32 inh = inhibitors of human Cav3.2 T-type calcium channel. O95180. Cav3.2-expressing cells, Fluo-4 calcium fluorescence FDSS; stronger effect = lower value. B-score at 10 µM. 100,000 compounds, 4% hits. AID 449739;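 active means single-dose well whose peak fluorescence ratio is a statistical outlier from its plate by either plate-standardised score or position-corrected B-score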
Ecoli tolC = blocks growth of E. coli BW25113 tolC mutant; OD615; growth inhibition, % at 10 µM (by protocol); 65,000 compounds, 2.2% hits; AID 573;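 active means growth inhibition at or above a cutoff equal to the mean over every tested compound plus 3 SD, cut at about 60% in these data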;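 further: growth measured after 20 h incubation at 37 °C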
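Test system: E. coli BW25113 ΔtolC::kan bacteria | Medium: Kanamycin-containing LB broth (50 µg/mL) | Dosing: One dose of 10 µM final | Times: 20 h incubation with compound, 37 °C | Detection: Optical density read at 615 nm | Read-out basis: Percent growth inhibition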
PostGolgi ctrl = growth of the yeast control strain, post-Golgi counter-screen | efflux-deficient yeast background strain, growth absorbance A615, 16 h | inhibition, % at 10 µM | 98,000 compounds, 5% hits | AID 738
PostGolgi yeast = growth inhibition of a yeast mutant, post-Golgi transport screen. AID 739. post-Golgi transport phenotypic cell assay. inhibition, % at 10 µM. 98,000 compounds, 0.9% hits;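 further: yeast cells grown in 1536-well plates; yeast grown about 18 h at 30C before absorbance read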
The depositor's hits bear a star; · = not tested or not shown. Unless noted, no stated cut-off is given here; in the data, active means inhibition above about 30%; inactive means the rest.

SMILES | PTK2B oligo ant | Ecoli WT expand | Cav32 inh | Ecoli tolC | PostGolgi ctrl | PostGolgi yeast
O=C(Nc1ccccn1)c1ccc(NC(=O)c2ccco2)cc1 | -0.42 | -21 | 0.8 | -32 | 35* | 4
CCC(=O)NCCc1nc2ccccc2n1Cc1ccccc1 | 0.76 | · | 0.91 | · | · | ·
CC(C)(c1ccccc1)c1ccc(OCCn2cnc3ccccc3c2=O)cc1 | 0.23 | -20 | -6.5* | · | 25 | 5
CCOc1cccc(Oc2ccc(C(F)(F)F)cn2)c1 | 0.53 | 8 | · | -2 | 34* | 2
COc1ccc(Oc2nc(C)cc(C)c2S(C)(=O)=O)cc1 | 0.81 | -1 | · | · | 6 | 0
CCc1nc2scc(-c3ccccc3)c2c(=O)n1N | 0.25 | 4 | 0.83 | -5 | 12 | -5
O=C(Nc1cccnc1Cl)C1c2ccccc2Oc2ccccc21 | -0.55 | 4 | 0.0059 | · | 20 | 10
Cc1ccc(-c2c(C#N)c(N)nc3c2CCCCC3)cc1 | 0.88 | -10 | -0.81 | · | 6 | 15
CCOc1ccc(S(=O)(=O)Nc2ccc(O)c(Sc3ncn[nH]3)c2)cc1 | 1.3 | · | -0.38 | · | · | ·
O=C(/C=C/c1ccc2c(c1)OCO2)NCCSCc1ccc(Cl)cc1Cl | -0.06 | -18 | -6.3* | · | 17 | -6
CCCCNC(=O)CSc1nnc(-c2c[nH]c3ccccc23)n1CC1CCCO1 (configuration not stated) | 2.4 | 1 | 0.6 | · | 10 | 2
Cc1cccc(C(C)(C)C)c1OCCCCN1CCCC1 | 0.75 | 15 | 0.33 | · | 6 | -5
O=C(Nc1cccc(Cl)c1Cl)C1CC(=O)N(c2ccc(Br)cc2)C1 (configuration not stated) | 1.4 | · | -1.5 | · | · | ·
O=C(CC1SC(=O)N(Cc2cccc3ccccc23)C1=O)Nc1nccs1 (configuration not stated) | -1.3 | -14 | 0.022 | · | 33* | -24
Brc1ccc(CSc2nnc(-c3cnccn3)n2Cc2ccco2)cc1 | -2.5 | -6 | · | 64* | 38* | 7
COc1cccc(-c2nnc3sc(C4CCCCC4)nn23)c1 | -2.1 | 11 | -1.7 | 6 | 33* | 10
c1ccc(-c2nnc(SCc3nc4ccccc4[nH]3)n2Cc2ccco2)cc1 | 0.17 | 10 | 0.54 | · | 4 | -5
Cc1ccc(C)c(-n2c(SCC(=O)Nc3nonc3C)nnc2-c2ccoc2C)c1 | -1.6 | 2 | -6* | 27 | 12 | -3
O=C1C2C(C(=O)N1/N=C/c1cc([N+](=O)[O-])ccc1O)C1C=CC2C12CC2 (configuration not stated) | -0.06 | 8 | -1.4 | · | 0 | 12
CC(=O)NC(CCS(C)(=O)=O)C(=O)Nc1ccccc1Cl (configuration not stated) | -0.37 | -2 | · | -19 | 0 | 3
COCCNC(=O)C1CC(c2cccc(OC)c2)=NO1 (configuration not stated) | 1.1 | 6 | -0.47 | -15 | 37* | 8
CC1CC(C)CN(CC(C)(C)NS(=O)(=O)c2ccc(Cl)cc2)C1 (configuration not stated) | -0.17 | -1 | -0.017 | · | 23 | 60*
CC(C)(C)C(=O)C(Cc1ccccc1)n1cncn1 (configuration not stated) | 0.11 | -2 | 1.9 | · | 45* | 51*
CCCCCCNC(=O)C(C#N)c1nc2ccccc2nc1N1CCOCC1 (configuration not stated) | -0.95 | -14 | -3.3 | · | -4 | 4
CC(C)CN(CC(C)C)C(=O)C12CCC(C)(C(=O)O1)C2(C)C (configuration not stated) | -0.3 | · | -0.39 | · | · | ·
SMILES | PTK2B oligo ant | Ecoli WT expand | Cav32 inh | Ecoli tolC | PostGolgi ctrl | PostGolgi yeast
CC(C)Oc1ccc(C(CC(=O)NCc2ccco2)c2ccccc2)cc1 (configuration not stated) | -2.5 | 7 | -3.9* | · | 6 | -1
O=C1c2cccc(Cl)c2C(=O)c2c1cccc2N1CCCC1 | -1.4 | · | -2.8 | · | · | ·
N/C(Cc1cccc2ccccc12)=N\OC(=O)c1cccs1 | 0.04 | · | · | · | · | ·
O=C(NCC1CCCO1)c1csc2c1CCCC2 (configuration not stated) | 0.57 | -8 | 0.76 | -11 | 10 | -3
c1ccc(Cn2c(-c3ccco3)nc3nc4ccccc4nc32)cc1 | 0.28 | -7 | -0.056 | 6 | 15 | 4
CCc1nc(NCc2ccccn2)c2oc3ccccc3c2n1 | -3* | 3 | 1.3 | 13 | -2 | 26
CC1=C(C#N)C(=O)NC(C)(C)C1 | -0.07 | -1 | 0.22 | -11 | 37* | 1
CCCCN(C(=O)CSc1nnc(Nc2ccc(C)c(C)c2)s1)c1c(N)n(Cc2ccccc2)c(=O)[nH]c1=O | -1.6 | -6 | -5.3* | · | 37* | -7
CSc1nc2nccc(-c3ccc(-c4ccccc4)cc3)n2n1 | -0.53 | -9 | 0.026 | · | 0 | 6
COc1ccc(-n2c(COc3ccccc3)nnc2SCc2ccc(C#N)cc2)cc1 | -1.2 | -29 | -2.8 | 63* | 16 | 2
O=C(CCN1C(=O)c2ccccc2C1=O)N1CCN(Cc2ccc(Cl)cc2Cl)CC1 | 0.24 | -1 | -6* | 26 | 23 | 0
Cc1cc(=O)n2c(C)n[nH]c2n1 | -0.45 | -12 | 0.029 | -31 | 10 | 4
CN(C)S(=O)(=O)c1ccc(C(=O)N2CCCC2c2nc3ccccc3s2)cc1 (configuration not stated) | -0.39 | -7 | 1.3 | -2 | 10 | 16
N#CC(c1ccc(Cl)cc1)c1ccc2c(C(F)(F)F)cc(C(F)(F)F)nc2n1 (configuration not stated) | -2.5 | -7 | -2.5 | · | 91* | 82*
Cc1nnc(Sc2nc3ccccc3o2)c2ccccc12 | -0.18 | 9 | -0.32 | 17 | 1 | -1
C=CC(C)(C)c1cc2cc3ccoc3cc2oc1=O | · | · | -2 | · | · | ·
CC(C)c1ccc(S(=O)(=O)c2n[nH]n3c2nc(=O)c2ccccc23)cc1 | -0.75 | -13 | -2.6 | 17 | 57* | 0
CCCCNC(=O)CCn1c(=O)c2ccccc2n(CC(=O)N2CC(C)CC(C)C2)c1=O (configuration not stated) | -0.6 | 3 | 1.2 | -8 | 9 | 14
Cc1ccc(C2C(C#N)=C(N)Oc3c2oc(CO)cc3=O)o1 (configuration not stated) | -0.26 | · | 1 | -5 | · | ·
O=C(COc1ccc(Cl)cc1Cl)NCCSc1ccc(Cl)cc1 | 0.74 | -7 | -0.21 | · | 43* | -1
CC1=C/C(=N\OS(=O)(=O)c2ccccc2)C(C)=CC1=O | -0.88 | -5 | 2.5 | · | 48* | 36*
O=C(COC(=O)C12CC3CC(CC(O)(C3)C1)C2)Nc1ccccc1OC(F)F | -0.96 | 6 | 1 | 10 | 15 | -5
Cc1noc(C)c1CSc1nnc(-c2ccncc2)n1-c1cccc(Cl)c1C | -1.3 | 0 | 0.046 | 2 | -3 | -5
CC1CCCC(C)N1C(=O)c1cc(F)c(F)cc1Cl (configuration not stated) | 0.43 | 13 | 0.23 | -5 | 37* | -6
COc1ccc(OC)c(NC(=O)CSc2nc3ccccc3cc2Cc2ccccc2)c1 | -0.63 | -23 | -1.5 | · | 24 | 8

Screening results (PubChem)
